Measured values as given in ChEMBL document CHEMBL2375346, “Lanostane triterpenoids from the mushroom Naematoloma fasciculare” (J Nat Prod, 2013).
Activity calls are given as the source filed them. The calls are words filed in the database; no cut-off is given here.

Tests used:
[1] = tested on: BV-2; experiment: Antiinflammatory activity in mouse BV2 cells assessed as inhibition of LPS-induced nitrite production incubated for 30 mins prior to LPS challenge measured after 24 hrs by Griess assay; assay type: functional, cell-based
Method in brief: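 BV-2 murine microglia seeded at 3 × 10^4 cells/well, grown 24 h, then pretreated with compound for 30 min before 100 ng/mL LPS stimulation for a further 24 h. Nitrite in the medium was read by Griess reaction (1% sulfanilamide, 0.1% N-1-naphthylethylenediamine dihydrochloride in 5% phosphoric acid), with absorbance at 540 nm after 10 min against a sodium nitrite standard. L-NMMA was the positive control. IC50 reported.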

[2] = tested on: SK-MEL-2; experiment: Cytotoxicity against human SK-MEL-2 cells assessed as growth inhibition by SRB assay; assay type: functional, cell-based
Method in brief: (§1)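 Human cancer lines supplied by NCI. Cytotoxicity was measured by sulforhodamine B (SRB) assay at KRICT, with doxorubicin as positive control. IC50 reported.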

[3] = tested on: A549; experiment: Cytotoxicity against human A549 cells assessed as growth inhibition by SRB assay; assay type: functional, cell-based; method in brief: as §1
[4] = tested on: BV-2; experiment: Cytotoxicity against mouse BV2 cells assessed as cell viability by MTT assay; assay type: cell-based
Method in brief: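 Viability of BV-2 microglia was measured by MTT assay in parallel with the LPS-stimulated NO experiment: 3 × 10^4 cells/well, 30 min compound pretreatment, then 100 ng/mL LPS for 24 h.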

[5] = tested on: HCT-15; experiment: Cytotoxicity against human HCT15 cells assessed as growth inhibition by SRB assay; assay type: functional, cell-based; method in brief: as §1
[6] = tested on: SK-OV-3; experiment: Cytotoxicity against human SKOV3 cells assessed as growth inhibition by SRB assay; assay type: functional, cell-based; method in brief: as §1

| SMILES | Activity [1] | IC50 [2] [µM] | IC50 [3] [µM] | Activity [4] | IC50 [5] [µM] | IC50 [6] [µM] | IC50 [1] [µM] |
| --- | --- | --- | --- | --- | --- | --- | --- |
| CC(C)(O)[C@H](O)CC[C@@H](CO)[C@H]1CC[C@@]2(C)C3=C(CC(=O)[C@]12C)[C@@]1(C)C[C@@H](O)[C@H](O)C(C)(C)[C@@H]1CC3 | inactive | > 30 | > 30 | Toxic | > 30 | 7.98 | – |
| CC(C)(O)[C@H](O)CC[C@@H](CO)[C@H]1CC[C@@]2(C)C3=C(C[C@H](O)[C@]12C)[C@@]1(C)C[C@@H](O)[C@H](O)C(C)(C)[C@@H]1CC3=O | – | 4.77 | 3.99 | Non-toxic | 8.5 | 7.36 | 49.9 |
| C[C@H](CC[C@@H](O)C(C)(C)O)[C@H]1CC[C@@]2(C)C3=C(C[C@H](O)[C@]12C)[C@@]1(C)C[C@@H](O)[C@H](O)C(C)(C)[C@@H]1CC3 | inactive | 5.17 | 7.85 | Toxic | 8.22 | 8.53 | – |
| C[C@H](CC[C@@H](O)C(C)(C)O)[C@H]1CC[C@@]2(C)C3=C(C[C@H](O)[C@]12C)[C@@]1(C)C[C@@H](OC(=O)CC(C)(O)CC(=O)O)[C@H](O)C(C)(C)[C@@H]1CC3 (some centres not stated) | – | 16.6 | 27.2 | Non-toxic | 28.5 | 22.2 | 93.1 |
| C[C@H](CC[C@@H](O)C(C)(C)O)[C@H]1CC[C@@]2(C)C3=C(CC(=O)[C@]12C)[C@@]1(C)C[C@@H](O)[C@H](O)C(C)(C)[C@@H]1CC3 | inactive | > 30 | > 30 | Non-toxic | > 30 | 9.86 | – |
| COC(=O)CNC(=O)CC(C)(O)CC(=O)O[C@H]1[C@H](O)C[C@]2(C)C3=C(CC[C@H]2C1(C)C)[C@]1(C)CC[C@H]([C@H](CO)CC[C@@H](O)C(C)(C)O)[C@@]1(C)[C@@H](O)C3 (some centres not stated) | inactive | 9.06 | > 30 | – | > 30 | > 30 | – |
| C[C@H](CC[C@@H](O)C(C)(C)O)[C@H]1CC[C@@]2(C)C3=C(C[C@H](O)[C@]12C)[C@@]1(C)C[C@@H](O)[C@H](OC(=O)C[C@@](C)(O)CC(=O)O)C(C)(C)[C@@H]1CC3 | inactive | > 30 | > 30 | – | > 30 | > 30 | – |
| COC(=O)CNC(=O)CC(C)(O)CC(=O)O[C@@H]1C[C@]2(C)C3=C(CC[C@H]2C(C)(C)[C@H]1O)[C@]1(C)CC[C@H]([C@H](CO)CC[C@@H](O)C(C)(C)O)[C@@]1(C)[C@@H](O)C3 (some centres not stated) | inactive | 5.73 | > 30 | Toxic | > 30 | > 30 | – |
| CC(C)(O)[C@H](O)CC[C@@H](CO)[C@H]1CC[C@@]2(C)C3=CC[C@H]4C(C)(C)[C@@H](O)[C@H](O)C[C@]4(C)C3=C[C@H](O)[C@]12C | inactive | 4.54 | 4.47 | Toxic | 7.71 | 3.29 | – |
| COc1cccc2c1C(=O)c1c(O)c3c(c(O)c1C2=O)C[C@@](O)(C(=O)CO)C[C@@H]3O[C@H]1C[C@H](N)[C@H](O)[C@H](C)O1 [DOXORUBICIN] | – | 0.01 | 0.02 | – | 0.13 | 0.01 | – |
| CC(C)(O)[C@H](O)CC[C@@H](CO)[C@H]1CC[C@]2(C)[C@]1(C)[C@@H](O)C=C1[C@]23O[C@H]3C[C@H]2C(C)(C)[C@@H](O)[C@H](O)C[C@]12C | inactive | 8.26 | 6.59 | Non-toxic | 8.53 | 7.08 | – |
| CC(C)(O)[C@H](O)CC[C@@H](CO)[C@H]1CC[C@@]2(C)C3=C(C[C@H](O)[C@]12C)[C@@]1(C)C[C@@H](O)[C@H](OC(=O)C[C@@](C)(O)CC(=O)O)C(C)(C)[C@@H]1CC3 | inactive | > 30 | > 30 | Non-toxic | > 30 | > 30 | – |
| COC(=O)CNC(=O)CC(C)(O)CC(=O)O[C@H]1[C@H](O)C[C@]2(C)C3=C(CC[C@H]2C1(C)C)[C@]1(C)CC[C@H]([C@H](C)CC[C@@H](O)C(C)(C)O)[C@@]1(C)[C@@H](O)C3 (some centres not stated) | inactive | 8.6 | > 30 | Toxic | > 30 | > 30 | – |
| CC(C)(O)[C@H](O)CC[C@@H](CO)[C@H]1CC[C@@]2(C)C3=C(C[C@H](O)[C@]12C)[C@@]1(C)C[C@@H](O)[C@H](O)C(C)(C)[C@@H]1CC3 | inactive | 2.29 | 2.37 | Toxic | 3.06 | 2.82 | – |
| CC(C)(O)[C@H](O)CC[C@@H](CO)[C@H]1CC[C@@]2(C)C3=C(C[C@H](O)[C@]12C)[C@@]1(C)C[C@@H](OC(=O)C[C@@](C)(O)CC(=O)O)[C@H](O)C(C)(C)[C@@H]1CC3 | inactive | 25.2 | 25.5 | Non-toxic | 28 | 16.2 | – |
| COC(=O)CNC(=O)CC(C)(O)CC(=O)O[C@@H]1C[C@]2(C)C3=C(CC[C@H]2C(C)(C)[C@H]1O)[C@]1(C)CC[C@H]([C@H](C)CC[C@@H](O)C(C)(C)O)[C@@]1(C)[C@@H](O)C3 (some centres not stated) | inactive | 9.16 | > 30 | Toxic | > 30 | > 30 | – |
